{"source": "paper PMC8463927", "about": "(Journal of Advanced Research, 2021)", "key": {"[1]": {"tested_on": "RAW264.7 cells", "experiment": "cAMP and CREB phosphorylation in RAW264.7 cells", "assay_type": "cell-based, murine", "conditions": "for effect on arctigenin-induced phosphorylation of CREB: 10 μM with arctigenin 100 μM", "summary_of_the_method": "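RAW264.7 cells were exposed to test compound for 15 min under LPS (1 μg/mL) induction, or at 100 μM alongside H89 (10 μM) and/or forskolin (10 μM). Lysates were BCA-normalised and run on 10% SDS-PAGE and nitrocellulose, probed overnight at 4 °C, and detected by chemiluminescence. Intracellular cAMP was measured in 0.1 M HCl lysates by direct ELISA. Mean ± SEM, n = 3.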"}, "[2]": {"tested_on": "LPS-stimulated human PBMCs", "experiment": "LPS-induced TNF-α production in human PBMCs", "assay_type": "cell-based", "conditions": "PBMC, read-out: IC50 on LPS-induced production of TNF-α", "summary_of_the_method": "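Purchased human PBMCs (1 × 10⁶/well) in RPMI-1640 with 10% FBS and 2 mM L-glutamine were stimulated with LPS in the presence of test compound. TNF-α production was measured.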"}, "[3]": {"experiment": "Arctigenin concentration in inflamed skin tissues", "assay_type": "in vivo, mice", "conditions": "topical application"}, "[4]": {"target": "PDE4D catalytic domain (Homo sapiens, UniProt Q08499)", "sequence (Q08499 386-715 limits assumed)": "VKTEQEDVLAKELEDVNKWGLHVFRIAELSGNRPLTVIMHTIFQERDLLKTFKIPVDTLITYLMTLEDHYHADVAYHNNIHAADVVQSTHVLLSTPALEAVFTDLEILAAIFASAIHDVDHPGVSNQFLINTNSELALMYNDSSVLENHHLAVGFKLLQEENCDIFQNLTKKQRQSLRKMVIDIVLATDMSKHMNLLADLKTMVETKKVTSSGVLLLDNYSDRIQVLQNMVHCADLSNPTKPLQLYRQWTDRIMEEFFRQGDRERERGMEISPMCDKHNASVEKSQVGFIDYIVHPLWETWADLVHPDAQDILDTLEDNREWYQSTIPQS", "experiment": "PDEs enzyme assay", "assay_type": "biochemical", "summary_of_the_method": "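Purified PDE4D catalytic domain. Activity was read as hydrolysis of [³H]-cAMP to [³H]-AMP by scintillation proximity assay.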"}, "[5]": {"tested_on": "PDE4", "experiment": "Enzymatic activity of cAMP-specific PDE4 in RAW264.7 cells", "assay_type": "cell-based, murine", "conditions": "RAW264.7 and LPS-stimulated RAW264.7 cells"}, "[6]": {"tested_on": "LPS-induced RAW264.7 cells", "experiment": "Inflammatory mediators in LPS-induced RAW264.7 cells", "assay_type": "cell-based, murine", "summary_of_the_method": "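RAW264.7 cells in DMEM with 10% FBS at 37 °C and 5% CO₂ were given test compound (100, 30, 10 μM) with LPS (1 μg/mL). Cells were lysed after 3 h for SYBR Green RT-PCR (ΔΔCt). Supernatants were kept for TNF-α and IL-6 ELISA and NO measurement.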"}, "[7]": {"tested_on": "IMQ-induced murine psoriasis", "experiment": "IMQ-induced murine psoriatic skin lesions", "assay_type": "in vivo, BALB/c mice", "summary_of_the_method": "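Female BALB/c mice (6–8 weeks, 20–22 g), dorsal skin shaved, got 62.5 mg daily of […] IMQ cream topically for 7 days; groups (n = 7) were normal, IMQ only, and IMQ plus 5% test compound cream. PASI scored blind by 3 investigators. Read-outs: skin cAMP-specific PDE activity normalised to total protein, Ki-67 immunohistochemistry, serum Luminex 17-plex, skin RT-PCR (ΔΔCt), and skin-cell flow cytometry after collagenase IV digestion. Mean ± SEM.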"}, "[8]": {"conditions": "cited from earlier work"}, "[9]": {"tested_on": "RAW264.7 cells", "experiment": "Cytotoxicity on RAW264.7 cells", "assay_type": "cell-based, murine", "conditions": "24 h, CCK8"}, "[10]": {"target": "T1, PDK1 (Homo sapiens, UniProt O15530)", "T1 sequence (O15530 1-556)": "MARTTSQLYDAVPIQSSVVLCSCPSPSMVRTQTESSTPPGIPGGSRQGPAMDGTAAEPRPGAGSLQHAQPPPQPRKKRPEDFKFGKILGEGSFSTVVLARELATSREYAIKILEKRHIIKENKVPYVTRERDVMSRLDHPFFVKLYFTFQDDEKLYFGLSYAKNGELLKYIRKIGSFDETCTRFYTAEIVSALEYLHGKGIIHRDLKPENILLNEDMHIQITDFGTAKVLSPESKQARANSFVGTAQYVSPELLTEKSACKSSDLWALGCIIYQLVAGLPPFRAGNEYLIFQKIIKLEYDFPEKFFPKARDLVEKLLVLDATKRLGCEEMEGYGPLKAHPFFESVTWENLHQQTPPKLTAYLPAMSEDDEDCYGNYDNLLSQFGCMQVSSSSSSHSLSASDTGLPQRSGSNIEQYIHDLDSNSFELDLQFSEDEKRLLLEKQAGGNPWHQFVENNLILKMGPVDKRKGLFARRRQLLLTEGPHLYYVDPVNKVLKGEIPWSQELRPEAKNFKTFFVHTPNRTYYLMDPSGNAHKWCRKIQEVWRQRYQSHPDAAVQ", "experiment": "PDK1 kinase assay", "assay_type": "biochemical", "conditions": "compared with GSK2334470"}}}
{"smiles": "O=S(=O)(NCCNC/C=C/c1ccc(Br)cc1)c1cccc2cnccc12", "note": "[H89, reference compound]", "values": [{"measurement": "effect on arctigenin-induced phosphorylation of CREB", "setting": "[1]; 15 min", "value": "obviously blocked the effects of arctigenin on phosphorylation of CREB"}]}
{"smiles": "C=C[C@@]1(C)CC(=O)[C@]2(O)[C@@]3(C)[C@@H](O)CCC(C)(C)[C@@H]3[C@H](O)[C@H](OC(C)=O)[C@@]2(C)O1", "note": "[forskolin, reference compound]", "values": [{"measurement": "effect on arctigenin-induced phosphorylation of CREB", "setting": "[1]; 15 min", "value": "further enhance the effects of arctigenin on promoting the phosphorylation of CREB"}]}
{"smiles": "COc1cc(C[C@H]2C(=O)OC[C@@H]2Cc2ccc(OC)c(OC)c2)ccc1O", "note": "[Arctigenin]", "values": [{"measurement": "phosphorylation of CREB", "setting": "[1]; 15 min, western blot", "value": "led to the phosphorylation of CREB"}, {"measurement": "intracellular cAMP", "setting": "[1]; 30 min, concentration-dependent", "value": "significant elevation of intracellular cAMP"}, {"measurement": "IC50", "setting": "[2]", "value": "35.2 ± 6.01", "unit": "µM"}, {"measurement": "concentration in the inflamed skin tissues", "setting": "[3]", "value": "29.67 ± 15.42", "unit": "μg/g skin samples"}, {"measurement": "IC50", "setting": "[4]", "value": "3.76 ± 0.28", "unit": "µM"}, {"measurement": "enzymatic activity of PDE4 in cells", "setting": "[5]", "value": "inhibit the enzymatic activity of PDE4 in the concentration-dependent manner"}, {"measurement": "production of TNF-α and IL-6", "setting": "[6]; 100, 30, and 10 μM, LPS 24 h, ELISA, dose-dependent", "value": "reduce the production of TNF-α and IL-6"}, {"measurement": "mRNA expression level of TNF-α and IL-6", "setting": "[6]; LPS 3 h, RT-PCR", "value": "decreased the mRNA expression level"}, {"measurement": "iNOS and COX-2 mRNA", "setting": "[6]; concentration-dependent", "value": "downregulated"}, {"measurement": "serum IL-10", "setting": "[7]; Luminex assay", "value": "promote the secretion of IL-10"}, {"measurement": "serum inflammatory cytokines", "setting": "[7]; Luminex assay", "value": "reduce the production of inflammatory cytokines"}, {"measurement": "CCR6 and CXCR3 on CD45+ leukocytes", "setting": "[7]; flow cytometry", "value": "suppressed the protein expression of CCR6 and CXCR3"}, {"measurement": "skin myeloid cells, macrophages, neutrophils, DCs", "setting": "[7]; flow cytometry", "value": "decreased when treated with arctigenin"}, {"measurement": "skin-infiltrated leukocytes, APCs, T cells, γδT cells", "setting": "[7]; flow cytometry", "value": "reduced upon arctigenin treatment"}, {"measurement": "expression of chemokines in inflamed skins", "setting": "[7]; gene expression", "value": "suppress the expression of chemokines"}, {"measurement": "expression of inflammatory cytokines in inflamed tissues", "setting": "[7]; mRNA level", "value": "extensively attenuated"}, {"measurement": "Ki-67 positive staining in the epidermis", "setting": "[7]; topical 5% arctigenin cream", "value": "reduced"}, {"measurement": "activity of cAMP-specific PDEs in skins", "setting": "[7]; topical 5% arctigenin cream", "value": "obviously reversed"}, {"measurement": "cumulative PASI scores", "setting": "[7]; topical 5% arctigenin cream", "value": "decreased the cumulative PASI scores"}, {"measurement": "skin level of cAMP", "setting": "[7]; topical 5% arctigenin cream", "value": "upregulate the skin level of cAMP"}, {"measurement": "splenomegaly (spleen index)", "setting": "[7]; topical 5% arctigenin cream", "value": "ameliorate the concomitant splenomegaly"}, {"measurement": "epidermal thickening", "setting": "[7]; topical 5% arctigenin cream, H&E", "value": "dramatically improved the epidermal thickening"}, {"measurement": "body weight loss", "setting": "[7]; topical 5% arctigenin cream, daily", "value": "significantly reversed the body weight loss"}, {"measurement": "therapeutic effect, topical vs oral", "setting": "[7]; topical 5% cream vs oral 100 mg/kg", "value": "better therapeutic effect"}, {"measurement": "phosphorylation of CREB in skins", "setting": "[7]; western blot", "value": "promote the phosphorylation of CREB"}, {"measurement": "plasma concentration", "setting": "[8]; oral administration, several animal species, ref [4], [35]", "value": "undetectable"}, {"measurement": "tissue accumulation in brain", "setting": "[8]; ref [34]", "value": "lower than that in intestine, liver, kidney, lung, and heart"}, {"measurement": "cytotoxicity", "setting": "[9]", "value": "not associated with the cytotoxicity"}, {"measurement": "inhibition on PDK1", "setting": "[10]", "value": "negligible"}]}
